According to ChEMBL document CHEMBL4402570, “Discovery and Optimization of Novel Pyrazolopyrimidines as Potent and Orally Bioavailable Allosteric HIV-1 Integrase Inhibitors” (J Med Chem, 2020):

Experiments:
[1] = test system: Human immunodeficiency virus 1; test: Antiviral activity against HIV1 NL4-3 infected in human MT2 cells measured after 3 to 4 days in presence of human serum albumin by luciferase reporter gene assay; format: functional, organism-based; details: Human immunodeficiency virus 1, NL4-3, MT2
[2] = Stability of the compound in human liver microsomes assessed as parent compound remaining at 0.5 uM measured after 10 mins in presence of NADPH by LC-MS/MS analysis; format: ADME, Microsome; details: read-out: Stability
How it was run: (§1)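 CYP-mediated turnover: 0.5 μM compound with human or rat liver microsomes (1 mg/mL) in 100 mM sodium phosphate pH 7.4, 6.6 mM MgCl2, 37 °C; started with NADPH, DMSO 0.014%. Samples quenched at 0 and 10 min; parent remaining by LC-MS/MS; duplicate.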

[3] = Volume of distribution at steady state in Sprague-Dawley rat at 1 mg/kg, iv infusion for 10 mins or 5 mg/kg, po administered via gavage by LC-MS/MS analysis; format: ADME, organism-based; details: in vivo, read-out: Vdss
How it was run: (§2)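 Rats given iv via implanted venous cannula as 10 min infusion, or oral gavage after overnight fast; vehicle 10% dimethylacetamide/90% PEG400 for both routes. Plasma from venous-port blood, treated with CH3CN containing internal standard, analysed by LC-MS/MS; oral plasma levels followed 24 h after 5 mg/kg. Parameters by noncompartmental analysis of concentration-time data.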

[4] = Stability of the compound in rat liver microsomes assessed as parent compound remaining at 0.5 uM measured after 10 mins in presence of NADPH by LC-MS/MS analysis; format: ADME, Microsome; details: read-out: Stability; how it was run: as §1
[5] = test system: Human immunodeficiency virus 1; test: Antiviral activity against HIV1 NL4-3 infected in human MT2 cells measured after 3 to 4 days by luciferase reporter gene assay; format: functional, organism-based
[6] = test system: Human immunodeficiency virus 1; test: Selectivity ratio of EC50 for HIV1 NL4-3 infected in human MT2 cells in presence of human serum albumin to EC50 for HIV1 NL4-3 infected in human MT2 cells in absence of human serum albumin; format: functional
[7] = Oral bioavailability in Sprague-Dawley rat at 5 mg/kg administered via gavage by LC-MS/MS analysis; format: ADME, organism-based; details: in vivo; how it was run: as §2
[8] = Therapeutic index, ratio of CC50 for human MT2 cells to EC50 for HIV1 NL4-3 infected in human MT2 cells; format: toxicity, cell-based; details: read-out: Ratio CC50/EC50
[9] = Half life in Sprague-Dawley rat at 1 mg/kg, iv infusion for 10 mins or 5 mg/kg, po administered via gavage by LC-MS/MS analysis; format: ADME, organism-based; details: in vivo; how it was run: as §2
[10] = Clearance in Sprague-Dawley rat at 1 mg/kg, iv infusion for 10 mins or 5 mg/kg, po administered via gavage by LC-MS/MS analysis; format: ADME, organism-based; details: in vivo; how it was run: as §2
[11] = AUC (0 to 24 hrs) in Sprague-Dawley rat at 1 mg/kg, iv infusion for 10 mins or 5 mg/kg, po administered via gavage by LC-MS/MS analysis; format: ADME, organism-based; details: in vivo; how it was run: as §2
[12] = Cytotoxicity against human MT2 cells measured after 4 days by XTT assay; format: cell-based
How it was run: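 MT-2 cell viability measured by XTT after 4 days of compound exposure, run in parallel with the antiviral assay; CC50 from n ≥ 2 determinations.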

[13] = Cmax in Sprague-Dawley rat at 1 mg/kg, iv infusion for 10 mins or 5 mg/kg, po administered via gavage by LC-MS/MS analysis; format: ADME, organism-based; details: in vivo; how it was run: as §2
[14] = Permeability of the compound in pH 7.4 buffer at 100 uM measured after 4 hrs by sandwich-PAMPA; format: ADME; details: read-out: permeability
How it was run: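 Parallel artificial membrane permeability: compound at 100 μM in donor buffer pH 7.4, permeating to acceptor through artificial membrane over 4 h; donor, acceptor and t0 solutions read by UV plate reader; triplicate.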

[15] = Tmax in Sprague-Dawley rat at 1 mg/kg, iv infusion for 10 mins or 5 mg/kg, po administered via gavage by LC-MS/MS analysis; format: ADME, organism-based; details: in vivo; how it was run: as §2
[16] = biological target: Human immunodeficiency virus type 1 integrase (Human immunodeficiency virus 1, UniProt Q7ZJM1); test: Allosteric inhibition of [3H]-2-tert-butoxy-2-[2-methyl-4-(p-tolyl)-3-quinolyl]acetic acid binding to HIV1 integrase measured after 1 hr under dark condition by microbeta plate reader method
How it was run: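 Scintillation proximity displacement of tritiated LEDGF-site inhibitor from purified HIV-1 integrase (13 μM) premixed 1 h with PVT SPA beads (2 mg/mL); […]. Buffer 26 mM MOPS pH 7.0, 11 mM DTT, 100 mM NaCl, 20 mM MgCl2, 0.05% NP-40, 5% PEG-8000. Compounds 100 μM to 0.0512 nM, ten 5-fold dilutions. 1 h rocking, RT, dark; read after overnight; Ki derived.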

[17] = test system: Human immunodeficiency virus 1; test: Antiviral activity against HIV1 NL4-3 harboring G140S/Q148H mutant infected in human MT2 cells measured after 3 to 4 days by luciferase reporter gene assay; format: functional, organism-based; details: Human immunodeficiency virus 1, NL4-3, MT2
How it was run: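 MT-2 cells (RPMI 1640, 10% heat-inactivated FBS, 10 mM HEPES pH 7.55, 2 mM L-glutamine, penicillin/streptomycin) infected with titered NL4-3 Renilla luciferase reporter virus (luciferase replacing nef) carrying integrase G140S/Q148H, with serial compound dilutions from 10 mM DMSO stock, final DMSO 1%; luciferase read after 3–4 days; EC50 from median effect equation; n ≥ 2, some n = 1.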

[18] = Human immunodeficiency virus 1, NL4-3, MT2

Sequence of Human immunodeficiency virus type 1 integrase (Q7ZJM1 whole entry): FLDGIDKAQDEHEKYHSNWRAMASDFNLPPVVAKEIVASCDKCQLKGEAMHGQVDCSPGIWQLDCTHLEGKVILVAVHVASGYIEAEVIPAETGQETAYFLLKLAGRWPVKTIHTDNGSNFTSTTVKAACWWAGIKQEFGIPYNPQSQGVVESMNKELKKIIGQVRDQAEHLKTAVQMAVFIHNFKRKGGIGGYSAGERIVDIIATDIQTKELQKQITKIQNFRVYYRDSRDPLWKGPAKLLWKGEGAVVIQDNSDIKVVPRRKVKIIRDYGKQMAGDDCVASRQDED

Row | remaining at 10 min, 0.5 µM [2] [%] | remaining at 10 min, 0.5 µM [4] [%] | EC50 [5, 18] [µM] | Papp at 4 h, 100 µM [14] [×10⁻⁶ cm/s] | Compound | selectivity ratio [8] | CC50 at 96 h [12] [µM] | Ki [16] [µM] | also measured
1 | 100 | 89 | 0.003 | 60.8 | Cc1nc2cc(-c3cccc(-c4ccccc4F)c3)nn2c(-c2cc(F)c3c(c2C)CCCO3)c1[C@H](OC(C)(C)C)C(=O)O | 6360 | 19.1 |  | EC50 [1]: 0.019 µM; Vd [3]: 0.7 L/kg; Ratio EC50 [6]: 6; bioavailability [7]: 44%; half-life [9]: 2 h; clearance [10]: 13 mL/min/kg; AUC(0-t) [11]: 4.73 µM·h; Cmax [13]: 803 nM; Tmax [15]: 2.7 h
2 |  |  | 0.13 |  | Cc1nc2cc(-c3cccc(-c4ccccc4)c3)nn2c(N2CCC(C)(C)CC2)c1C(OC(C)(C)C)C(=O)O (stereo not given) |  |  |  | 
3 |  |  | > 40 |  | Cc1nc2cc(-c3ccccc3)nn2c(C)c1C(OC(C)(C)C)C(=O)O (stereo not given) |  |  | > 40 | 
4 | 95 | 94 | 0.1 | 49.2 | Cc1ccc(-c2cc3nc(C)c(C(OC(C)(C)C)C(=O)O)c(-c4cc(F)c5c(c4C)CCCO5)n3n2)cc1 (stereo not given) |  |  |  | 
5 | 99 | 99 | 0.006 | 76.5 | COc1ccccc1-c1cccc(-c2cc3nc(C)c([C@H](OC(C)(C)C)C(=O)O)c(-c4cc(F)c5c(c4C)CCCO5)n3n2)c1 | 3920 | 23.5 |  | EC50 [1]: 0.03 µM; Vd [3]: 1.8 L/kg; Ratio EC50 [6]: 5; bioavailability [7]: 59%; half-life [9]: 3 h; clearance [10]: 28 mL/min/kg; AUC(0-t) [11]: 2.99 µM·h; Cmax [13]: 1110 nM; Tmax [15]: 2.3 h
6 | 100 | 100 | 0.06 | 37.5 | Cc1nc2cc(-c3cccc(OCc4ccccc4)c3)nn2c(N2CCC(C)(C)CC2)c1C(OC(C)(C)C)C(=O)O (stereo not given) |  |  |  | 
7 | 78 | 96 | 0.006 | 73.3 | Cc1nc2cc(-c3cccc(-c4ccccc4)c3)nn2c(-c2cc(F)c3c(c2C)CCCO3)c1[C@H](OC(C)(C)C)C(=O)O | 1100 | 6.59 |  | EC50 [1]: 0.11 µM; Ratio EC50 [6]: 18
8 |  |  | > 40 |  | Cc1ccc(Nc2c(C(OC(C)(C)C)C(=O)O)c(C)nc3cc(-c4ccccc4)nn23)cc1 (stereo not given) |  |  | > 40 | 
9 |  |  | 0.05 |  | Cc1nc2ccccc2c(-c2ccc3c4c(ccnc24)CCO3)c1[C@H](OC(C)(C)C)C(=O)O [BI-224436] | 66800 | 3340 |  | 
10 | 73 | 100 | 0.005 | 51.4 | COc1ccc(-c2cccc(-c3cc4nc(C)c([C@H](OC(C)(C)C)C(=O)O)c(-c5cc(F)c6c(c5C)CCCO6)n4n3)c2)cn1 | > 4600 | > 23 |  | EC50 [1]: 0.023 µM; Ratio EC50 [6]: 5
11 |  |  | > 40 |  | COc1ccccc1-c1c(C(OC(C)(C)C)C(=O)O)c(C)nc2cc(-c3ccccc3)nn12 (stereo not given) |  |  | > 40 | 
12 |  |  | 0.62 |  | Cc1ccc(-c2c(C(OC(C)(C)C)C(=O)O)c(C)nc3cc(-c4ccccc4)nn23)cc1 (stereo not given) |  | 77 | 0.68 to 0.7 | 
13 |  |  | > 40 |  | Cc1cccc(-c2c(C(OC(C)(C)C)C(=O)O)c(C)nc3cc(-c4ccccc4)nn23)c1 (stereo not given) |  |  | 4.4 | 
14 | 46 | 94 | 0.003 | 48.8 | Cc1nc2cc(-c3cccc(-c4ccncc4)c3)nn2c(-c2cc(F)c3c(c2C)CCCO3)c1[C@H](OC(C)(C)C)C(=O)O | 4410 | 13.2 |  | EC50 [1]: 0.07 µM; Ratio EC50 [6]: 23
15 |  |  | > 40 |  | COc1cccc(-c2c(C(OC(C)(C)C)C(=O)O)c(C)nc3cc(-c4ccccc4)nn23)c1 (stereo not given) |  |  | 15.3 | 

Row | Compound | remaining at 10 min, 0.5 µM [2] [%] | remaining at 10 min, 0.5 µM [4] [%] | EC50 [5, 18] [µM] | Papp at 4 h, 100 µM [14] [×10⁻⁶ cm/s] | selectivity ratio [8] | CC50 at 96 h [12] [µM] | Ki [16] [µM] | also measured
16 | Cc1nc2cc(-c3cccc(-c4ccccc4)c3)nn2c(-c2cc(F)c3c(c2C)CCCO3)c1C(OC(C)(C)C)C(=O)O (racemic) | 86 | 100 | 0.015 | 65.2 |  |  |  | EC50 [17]: 0.01 µM
17 | Cc1nc2cc(-c3ccccc3)nn2c(-c2cc(F)c3c(c2C)CCCO3)c1C(OC(C)(C)C)C(=O)O (racemic) | 93 | 97 |  | 21.8 |  |  | 0.17 | EC50 [5]: 0.21 µM; EC50 [17]: 0.119 µM
